Data published in ChEMBL document CHEMBL4346672, “Antimicrobial and KPC/AmpC inhibitory activity of functionalized benzosiloxaboroles” (Eur J Med Chem, 2019).
≈ marks a conversion by molar mass, not a printed value. Calls of active or inactive are those of the source. The calls are words filed in the database; no cut-off is given here.

Columns and labels:
Candida parapsilosis = assay: Antifungal activity against Candida parapsilosis ATCC 22019 assessed as decrease in fungal cell growth at 0.78 to 12.5 mg/L incubated for 24 hrs by CLSI broth dilution method; format: functional; details: Lodderomyces parapsilosis, ATCC 22019, 24 h
Summary of the method: (§1)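 Yeast broth dilution in RPMI 1640 with 2% glucose, compounds in DMSO. Yeasts pre-grown on Sabouraud dextrose agar. Growth read after 35 °C, 24 h.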

Enterococcus faecium [1] = assay: Antibacterial activity against Enterococcus faecium ATCC 6057 assessed as diameter of zone inhibition measured after 18 hrs by CLSI disc diffusion method; format: functional
Summary of the method: (§2)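 Disc diffusion on Mueller-Hinton II agar. Compounds dissolved in DMSO. Strains stored at -80 °C and subcultured twice on tryptic soy agar before testing. Inhibition zones read after 35 °C, 18 h.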

Bacillus subtilis = assay: Antibacterial activity against Bacillus subtilis ATCC 6633 assessed as diameter of zone inhibition measured after 18 hrs by CLSI disc diffusion method; format: functional; summary of the method: as §2
Klebsiella pneumoniae [2] = details: ATCC 13883
Serratia marcescens [3] = assay: Antibacterial activity against Serratia marcescens ATCC 13880 measured after 18 hrs by CLSI broth dilution method; format: functional; details: ATCC 13880, 18 h
Summary of the method: (§3)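 Broth MIC in Mueller-Hinton II broth following CLSI, compounds dissolved in DMSO. Strains subcultured twice on tryptic soy agar before testing. Growth read after 35 °C, 18 h.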

Enterobacter cloacae [4] = assay: Antibacterial activity against Enterobacter cloacae DSM 6234 measured after 18 hrs by CLSI broth dilution method; format: functional; details: DSM 6234, 18 h; summary of the method: as §3
[5] = tested on: Meyerozyma guilliermondii; assay: Antifungal activity against Candida guilliermondii IBA 155 assessed as decrease in fungal cell growth at 0.78 to 12.5 mg/L incubated for 24 hrs by CLSI broth dilution method; format: functional; details: IBA 155, 24 h; summary of the method: as §1
[6] = tested on: Stenotrophomonas maltophilia; assay: Antibacterial activity against Stenotrophomonas maltophilia ATCC 13637 assessed as diameter of zone inhibition measured after 18 hrs by CLSI disc diffusion method; format: functional; summary of the method: as §2
Serratia marcescens [7] = assay: Antibacterial activity against Serratia marcescens ATCC 13880 assessed as fold reduction of MIC in presence of efflux pump inhibitor PAbetaN incubated for 18 hrs by broth microdilution method; format: functional
Summary of the method: (§4)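 MICs determined with and without PAβN at 50 mg/L in Mueller-Hinton broth containing 1 mM MgSO₄. 2-fold serial dilutions per CLSI. Fold change taken from the paired MICs after 35 °C, 18 h.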

[8] = tested on: Staphylococcus epidermidis; assay: Antibacterial activity against Staphylococcus epidermidis ATCC 12228 measured after 18 hrs by CLSI broth dilution method; format: functional; details: ATCC 12228, 18 h; summary of the method: as §3
[9] = tested on: Staphylococcus epidermidis; assay: Antibacterial activity against Staphylococcus epidermidis ATCC 12228 assessed as diameter of zone inhibition measured after 18 hrs by CLSI disc diffusion method; format: functional; summary of the method: as §2
Proteus mirabilis [10] = assay: Antibacterial activity against Proteus mirabilis ATCC 12453 assessed as fold reduction of MIC in presence of efflux pump inhibitor PAbetaN incubated for 18 hrs by broth microdilution method; format: functional; summary of the method: as §4
[11] = tested on: Meyerozyma guilliermondii; assay: Antifungal activity against Candida guilliermondii IBA 155 assessed as diameter of zone inhibition incubated for 24 hrs by CLSI disc diffusion method; format: functional
Summary of the method: (§5)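 Yeast disc diffusion on Mueller-Hinton agar supplemented with 2% glucose and 0.5 mg/L methylene blue. Compounds in DMSO. Yeasts subcultured on Sabouraud dextrose agar before testing. Zones read after 35 °C, 24 h.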

Proteus mirabilis [12] = assay: Antibacterial activity against Proteus mirabilis ATCC 12453 assessed as diameter of zone inhibition measured after 18 hrs by CLSI disc diffusion method; format: functional; summary of the method: as §2
Proteus mirabilis [13] = assay: Antibacterial activity against Proteus mirabilis ATCC 12453 measured after 18 hrs by CLSI broth dilution method; format: functional; details: ATCC 12453, 18 h; summary of the method: as §3
[14] = tested on: Bordetella bronchiseptica; assay: Antibacterial activity against Bordetella bronchiseptica ATCC 4617 assessed as diameter of zone inhibition measured after 18 hrs by CLSI disc diffusion method; format: functional; summary of the method: as §2
Staphylococcus aureus [15] = assay: Antibacterial activity against Staphylococcus aureus ATCC 6538P assessed as diameter of zone inhibition measured after 18 hrs by CLSI disc diffusion method; format: functional; summary of the method: as §2
Pichia kudriavzevii = assay: Antifungal activity against Candida krusei ATCC 6258 assessed as decrease in fungal cell growth at 0.78 to 12.5 mg/L incubated for 24 hrs by CLSI broth dilution method; format: functional; details: ATCC 6258, 24 h; summary of the method: as §1
Staphylococcus aureus [16] = assay: Antibacterial activity against Staphylococcus aureus ATCC 6538P measured after 18 hrs by CLSI broth dilution method; format: functional; summary of the method: as §3
Acinetobacter baumannii [17] = assay: Antibacterial activity against Acinetobacter baumannii ATCC 19606 assessed as diameter of zone inhibition measured after 18 hrs by CLSI disc diffusion method; format: functional; summary of the method: as §2
Klebsiella pneumoniae [18] = assay: Antibacterial activity against Klebsiella pneumoniae ATCC 13883 assessed as fold reduction of MIC in presence of efflux pump inhibitor PAbetaN incubated for 18 hrs by broth microdilution method; format: functional; summary of the method: as §4
Acinetobacter baumannii [19] = assay: Antibacterial activity against Acinetobacter baumannii ATCC 19606 assessed as fold reduction of MIC in presence of efflux pump inhibitor PAbetaN incubated for 18 hrs by broth microdilution method; format: functional; summary of the method: as §4
Pseudomonas aeruginosa [20] = assay: Antibacterial activity against Pseudomonas aeruginosa ATCC 27853 assessed as diameter of zone inhibition measured after 18 hrs by CLSI disc diffusion method; format: functional, organism-based; summary of the method: as §2
Candida tropicalis [21] = assay: Antifungal activity against Candida tropicalis IBA 171 assessed as decrease in fungal cell growth at 0.78 to 12.5 mg/L incubated for 24 hrs by CLSI broth dilution method; format: functional; details: IBA 171, 24 h; summary of the method: as §1
Enterococcus faecalis [22] = assay: Antibacterial activity against Enterococcus faecalis ATCC 29212 measured after 18 hrs by CLSI broth dilution method; format: functional; details: ATCC 29212, 18 h; summary of the method: as §3
Enterococcus faecium [23] = assay: Antibacterial activity against Enterococcus faecium ATCC 6057 measured after 18 hrs by CLSI broth dilution method; format: functional; details: ATCC 6057, 18 h; summary of the method: as §3
Candida tropicalis [24] = assay: Antifungal activity against Candida tropicalis IBA 171 assessed as diameter of zone inhibition incubated for 24 hrs by CLSI disc diffusion method; format: functional; summary of the method: as §5
Enterococcus faecalis [25] = assay: Antibacterial activity against Enterococcus faecalis ATCC 29212 assessed as diameter of zone inhibition measured after 18 hrs by CLSI disc diffusion method; format: functional; summary of the method: as §2
Burkholderia cepacia = assay: Antibacterial activity against Burkholderia cepacia ATCC 25416 assessed as diameter of zone inhibition measured after 18 hrs by CLSI disc diffusion method; format: functional; summary of the method: as §2
Enterobacter cloacae [26] = assay: Antibacterial activity against Enterobacter cloacae DSM 6234 assessed as fold reduction of MIC in presence of efflux pump inhibitor PAbetaN incubated for 18 hrs by broth microdilution method; format: functional; summary of the method: as §4
Candida albicans = assay: Antifungal activity against Candida albicans ATCC 90028 assessed as diameter of zone inhibition incubated for 24 hrs by CLSI disc diffusion method; format: functional; summary of the method: as §5
Escherichia coli = assay: Antibacterial activity against Escherichia coli ATCC 25922 measured after 18 hrs by CLSI broth dilution method; format: functional; details: ATCC 25922, 18 h; summary of the method: as §3
[27] = tested on: Stenotrophomonas maltophilia; assay: Antibacterial activity against Stenotrophomonas maltophilia ATCC 13637 assessed as fold reduction of MIC in presence of efflux pump inhibitor PAbetaN incubated for 18 hrs by broth microdilution method; format: functional; summary of the method: as §4
Pseudomonas aeruginosa [28] = assay: Antibacterial activity against Pseudomonas aeruginosa ATCC 27853 measured after 18 hrs by CLSI broth dilution method; format: functional; details: ATCC 27853, 18 h; summary of the method: as §3

| SMILES | MIC (Candida parapsilosis) [µg/mL] | diameter of the inhibition zone (DIZ) (Enterococcus faecium [1]) | diameter of the inhibition zone (DIZ) (Bacillus subtilis) [mm] | DIZ (Klebsiella pneumoniae [2]) | MIC (Serratia marcescens [3]) [µg/mL] | MIC (Enterobacter cloacae [4]) [µg/mL] | MIC [5] [µg/mL] | diameter of the inhibition zone (DIZ) [6] | fold change (FC) (Serratia marcescens [7]) | MIC [8] [µg/mL] | diameter of the inhibition zone (DIZ) [9] [mm] | fold change (FC) (Proteus mirabilis [10]) | diameter of the inhibition zone (DIZ) [11] | diameter of the inhibition zone (DIZ) (Proteus mirabilis [12]) | MIC (Proteus mirabilis [13]) [µg/mL] | diameter of the inhibition zone (DIZ) [14] | diameter of the inhibition zone (DIZ) (Staphylococcus aureus [15]) | MIC (Pichia kudriavzevii) [µg/mL] | MIC (Staphylococcus aureus [16]) [µg/mL] | diameter of the inhibition zone (DIZ) (Acinetobacter baumannii [17]) | also measured |
| --- | --- | --- | --- | --- | --- | --- | --- | --- | --- | --- | --- | --- | --- | --- | --- | --- | --- | --- | --- | --- | --- |
| C[Si]1(C)OB(O)c2ccc(F)c(F)c21 | 12.5 (≈ 58.4 µM) | 18 mm | 28 | inactive | > 400 | > 400 | 3.12 (≈ 14.6 µM) | 13 mm | 8 | 50 (≈ 234 µM) | 33 | 2 | 30 mm | 12 mm | > 400 | inactive | 32 mm | 100 (≈ 467 µM) | 25 (≈ 117 µM) | inactive | fold change (FC) (Klebsiella pneumoniae [18]): 16; fold change (FC) (Acinetobacter baumannii [19]): 4; diameter of the inhibition zone (DIZ) (Pseudomonas aeruginosa [20]): inactive; MIC (Candida tropicalis [21]): 6.25 µg/mL (≈ 29.2 µM); MIC (Enterococcus faecalis [22]): 100 µg/mL (≈ 467 µM); MIC (Enterococcus faecium [23]): 100 µg/mL (≈ 467 µM); diameter of the inhibition zone (DIZ) (Candida tropicalis [24]): 12 mm; diameter of the inhibition zone (DIZ) (Enterococcus faecalis [25]): inactive; diameter of the inhibition zone (DIZ) (Burkholderia cepacia): inactive; fold change (FC) (Enterobacter cloacae [26]): 32; diameter of the inhibition zone (DIZ) (Candida albicans): 15 mm; MIC (Escherichia coli): > 400 µg/mL; fold change (FC) [27]: 16; MIC (Pseudomonas aeruginosa [28]): > 400 µg/mL |
| C[Si]1(C)OB(O)c2ccccc21 | 25 (≈ 140 µM) | inactive | 14 | inactive | > 200 | > 200 | 25 (≈ 140 µM) | inactive | 0 | 50 (≈ 281 µM) | 28 | 0 | 12 mm | inactive | > 200 | inactive | inactive | 25 (≈ 140 µM) | 200 (≈ 1120 µM) | inactive | fold change (FC) (Klebsiella pneumoniae [18]): 2; fold change (FC) (Acinetobacter baumannii [19]): 4; diameter of the inhibition zone (DIZ) (Pseudomonas aeruginosa [20]): inactive; MIC (Candida tropicalis [21]): 25 µg/mL (≈ 140 µM); MIC (Enterococcus faecalis [22]): > 200 µg/mL; MIC (Enterococcus faecium [23]): 200 µg/mL (≈ 1120 µM); diameter of the inhibition zone (DIZ) (Candida tropicalis [24]): inactive; diameter of the inhibition zone (DIZ) (Enterococcus faecalis [25]): inactive; diameter of the inhibition zone (DIZ) (Burkholderia cepacia): inactive; fold change (FC) (Enterobacter cloacae [26]): 4; diameter of the inhibition zone (DIZ) (Candida albicans): inactive; MIC (Escherichia coli): > 200 µg/mL; fold change (FC) [27]: 8; MIC (Pseudomonas aeruginosa [28]): > 200 µg/mL |
| C[Si]1(C)OB(O)c2cc(B(O)O)cc(F)c21 | 100 (≈ 417 µM) | 11 mm | 22 | inactive | > 400 | > 400 | 400 (≈ 1670 µM) | inactive | 2 | 50 (≈ 208 µM) | 29 | 4 | inactive | inactive | > 400 | inactive | 18 mm | 50 (≈ 208 µM) | 50 (≈ 208 µM) | inactive | fold change (FC) (Klebsiella pneumoniae [18]): 8; fold change (FC) (Acinetobacter baumannii [19]): 4; diameter of the inhibition zone (DIZ) (Pseudomonas aeruginosa [20]): inactive; MIC (Candida tropicalis [21]): 400 µg/mL (≈ 1670 µM); MIC (Enterococcus faecalis [22]): 400 µg/mL (≈ 1670 µM); MIC (Enterococcus faecium [23]): 200 µg/mL (≈ 834 µM); diameter of the inhibition zone (DIZ) (Candida tropicalis [24]): inactive; diameter of the inhibition zone (DIZ) (Enterococcus faecalis [25]): 12 mm; diameter of the inhibition zone (DIZ) (Burkholderia cepacia): inactive; fold change (FC) (Enterobacter cloacae [26]): 32; diameter of the inhibition zone (DIZ) (Candida albicans): inactive; MIC (Escherichia coli): > 400 µg/mL; fold change (FC) [27]: 16; MIC (Pseudomonas aeruginosa [28]): > 400 µg/mL |
